In ChEMBL document CHEMBL3526048, “In vitro metabolism of rivoglitazone, a novel peroxisome proliferator-activated receptor γ agonist, in rat, monkey, and human liver microsomes and freshly isolated hepatocytes” (Drug Metab Dispos, 2011) one finds Drug metabolism data, which are given here for two compounds.

The target of one series is Cytochrome P450 3A5 (Homo sapiens, UniProt P20815). Description: Activity of human CYP3A5 expressed in microsomes isolated from baculovirus infected insect cell assessed as enzyme-mediated compound formation treated with [14C]-rivoglitazone at 20 uM after 2 hrs by radio-HPLC/LC-MS/MS analysis in presence of NADPH-generating system. In kind it is ADME. In a few lines:
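cDNA-expressed human CYP3A5 in baculovirus-insect-cell microsomes (1 mg/ml protein) was incubated with [¹⁴C]rivoglitazone (20 μM) in 50 mM potassium phosphate (pH 7.4) or 100 mM Tris-HCl (pH 7.5). NADPH-generating system: 2 mM NADP⁺, 20 mM glucose 6-phosphate, 2 units/ml G6PDH, 10 mM MgCl₂. Incubation ran 2 h at 37°C with shaking; insect-cell control supersomes served as control. Acetonitrile stop, supernatant concentrated, then radio-HPLC, LC-MS and LC-MS/MS.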

The target in series [1] is T1, UDP-glucuronosyltransferase 2B7 (Homo sapiens, UniProt P16662).
T1 sequence (P16662 whole entry): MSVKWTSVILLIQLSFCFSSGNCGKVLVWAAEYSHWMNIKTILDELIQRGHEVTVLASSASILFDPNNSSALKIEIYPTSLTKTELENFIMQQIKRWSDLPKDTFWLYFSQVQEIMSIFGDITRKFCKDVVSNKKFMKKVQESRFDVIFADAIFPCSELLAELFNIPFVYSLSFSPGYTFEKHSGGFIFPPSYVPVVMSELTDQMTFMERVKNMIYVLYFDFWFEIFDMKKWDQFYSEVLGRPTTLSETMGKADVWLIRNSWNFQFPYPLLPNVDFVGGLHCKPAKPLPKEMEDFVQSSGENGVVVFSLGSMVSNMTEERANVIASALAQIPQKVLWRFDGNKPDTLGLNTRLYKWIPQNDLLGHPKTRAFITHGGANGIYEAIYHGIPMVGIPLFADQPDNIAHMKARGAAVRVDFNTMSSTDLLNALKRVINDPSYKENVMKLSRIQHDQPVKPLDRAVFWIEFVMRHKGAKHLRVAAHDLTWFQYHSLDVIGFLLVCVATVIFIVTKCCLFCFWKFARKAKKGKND
Description: Activity of human UGT2B7 expressed in microsomes isolated from baculovirus infected insect cell assessed as enzyme-mediated compound formation treated with [14C]-rivoglitazone at 20 uM after 4 hrs by radio-HPLC/LC-MS/MS analysis in presence of UDPGA, UDPGA/SAM.

Series [2] is described as follows: Drug level in cynomolgus monkey liver microsomes treated with [14C]-rivoglitazone at 20 uM after 2 to 4 hrs by radio-HPLC/LC-MS/MS analysis in presence of UDPGA, UDPGA/SAM and NADPH-generating system. In kind it is ADME, Macaca fascicularis.
Series [3] addresses T1, UDP-glucuronosyltransferase 2B7. Nature of the series: Activity of human UGT2B7 expressed in microsomes isolated from baculovirus infected insect cell assessed as enzyme-mediated 5-(4-((6-hydroxy-1-methyl-1H-benzo[d]imidazol-2-yl)methoxy)benzyl)thiazolidine-2,4-dione formation at 20 uM after 4 hrs by radio-HPLC/LC-MS/MS analysis in presence of NADPH-generating system/SAM. It is filed as ADME.

In a further series the target is Cytochrome P450 3A4 (Homo sapiens, UniProt P08684). Description: Activity of human CYP3A4 expressed in microsomes isolated from baculovirus infected insect cell assessed as enzyme-mediated 2-amino-3-((1-carboxy-2-(4-((6-methoxy-1-methyl-1H-benzo[d]imidazol-2-yl)methoxy)phenyl)ethyl)disulfanyl)propanoic acid formation at 20 uM after 2 hrs by radio-HPLC/LC-MS/MS analysis. It is filed as ADME. In a few lines: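 Baculovirus-insect-cell microsomes expressing the human CYP (1 mg/ml protein) were incubated with [14C]rivoglitazone (20 μM) in 50 mM potassium phosphate (pH 7.4) or 100 mM Tris-HCl (pH 7.5) with an NADPH-generating system (2 mM NADP+, 20 mM glucose 6-phosphate, 2 units/ml G6PDH, 10 mM MgCl2) for 2 h at 37°C. Insect-cell control supersomes served as the control. Reactions were stopped with acetonitrile, and the concentrated supernatants were analysed by radio-HPLC, LC-MS and LC-MS/MS.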
Cytochrome P450 3A4, sequence (P08684 whole entry): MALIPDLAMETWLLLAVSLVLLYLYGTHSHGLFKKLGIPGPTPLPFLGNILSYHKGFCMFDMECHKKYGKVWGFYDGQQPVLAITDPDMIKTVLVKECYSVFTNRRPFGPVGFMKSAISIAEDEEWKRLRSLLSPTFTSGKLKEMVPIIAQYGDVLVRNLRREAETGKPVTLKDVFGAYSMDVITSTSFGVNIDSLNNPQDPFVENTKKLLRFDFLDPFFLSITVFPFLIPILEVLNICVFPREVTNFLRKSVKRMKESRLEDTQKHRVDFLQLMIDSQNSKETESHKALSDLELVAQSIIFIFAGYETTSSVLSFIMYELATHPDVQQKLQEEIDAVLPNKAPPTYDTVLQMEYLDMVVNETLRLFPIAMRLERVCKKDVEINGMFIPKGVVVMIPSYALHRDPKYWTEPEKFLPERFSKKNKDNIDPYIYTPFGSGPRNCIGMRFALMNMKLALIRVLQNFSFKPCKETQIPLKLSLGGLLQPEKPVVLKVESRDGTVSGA

Series [4] can be described thus: Drug metabolism in rat hepatocytes assessed as formation of 2-((4-((2,4-dioxothiazolidin-5-yl)methyl)phenoxy)methyl)-1-methyl-1H-benzo[d]imidazol-6-yl hydrogen sulfate at 30 uM after 3 hrs by radio-HPLC/LC-MS/MS analysis. In kind it is ADME, cell-based, Hepatocyte.
A further series has as its system Liver microsome. Nature of the series: Drug metabolism in human liver microsomes assessed as formation of (2S,3S,4S,5R,6R)-3,4,5-trihydroxy-6-(5-(4-((6-methoxy-1-methyl-1H-benzo[d]imidazol-2-yl)methoxy)benzyl)-2,4-dioxothiazolidin-3-yl)tetrahydro-2H-pyran-2-carboxylic acid at 20 uM after 4 hrs by radio-HPLC/LC-MS/MS analysis in presence of UDPGA and UDPGA/SAM. In kind it is ADME. (In general: Liver microsomes are a subcellular fraction often used to study metabolism.)

Series [5] has as its target T2, Cytochrome P450 2C19 (Homo sapiens, UniProt P33261). Nature of the series: Activity of human CYP2C19 expressed in microsomes isolated from baculovirus infected insect cell assessed as enzyme-mediated 3-(4-((6-methoxy-1-methyl-1H-benzo[d]imidazol-2-yl)methoxy)phenyl)-2-(methylthio)propanoic acid formation at 20 uM after 2 hrs by radio-HPLC/LC-MS/MS analysis in presence of NADPH-generating system/SAM and UDPGA/SAM. In kind it is ADME.

Series [6] in a line: Drug metabolism in cynomolgus monkey liver microsomes assessed as formation of (2S,3S,4S,5R,6R)-6-((1-carboxy-2-(4-((6-methoxy-1-methyl-1H-benzo[d]imidazol-2-yl)methoxy)phenyl)ethylthio)carbonylamino)-3,4,5-trihydroxytetrahydro-2H-pyran-2-carboxylic acid at 20 uM after 4 hrs by radio-HPLC/LC-MS/MS analysis in presence of UDPGA and UDPGA/SAM. It is filed as ADME, Macaca fascicularis.

A short description of series [7]: Drug metabolism in monkey hepatocytes assessed as formation of 3-(4-((6-methoxy-1-methyl-1H-benzo[d]imidazol-2-yl)methoxy)phenyl)-2-(methylsulfinyl)propanamide at 30 uM after 3 hrs by radio-HPLC/LC-MS/MS analysis in presence of NADPH-generating system/SAM. As to conditions: cynomolgus monkey.
Series [8] concerns the target T2, Cytochrome P450 2C19. Description: Activity of human CYP2C19 expressed in microsomes isolated from baculovirus infected insect cell assessed as enzyme-mediated 2-amino-3-((1-carboxy-2-(4-((6-methoxy-1-methyl-1H-benzo[d]imidazol-2-yl)methoxy)phenyl)ethyl)disulfanyl)propanoic acid formation at 20 uM after 2 hrs by radio-HPLC/LC-MS/MS analysis. It is filed as ADME. The method in brief: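 Baculovirus/insect-cell microsomes expressing single human CYPs, 1 mg/ml protein, with 50 mM potassium phosphate (pH 7.4) or 100 mM Tris-HCl (pH 7.5). NADPH-generating system: 2 mM NADP⁺, 20 mM glucose 6-phosphate, 2 units/ml G6PDH, 10 mM MgCl₂. [¹⁴C]rivoglitazone at 20 μM, 2 h at 37°C with shaking. Control used insect-cell control supersomes. Stopped with acetonitrile; supernatant concentrated under nitrogen; metabolites analysed by radio-HPLC, LC-MS and LC-MS/MS.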

T2 sequence (P33261 whole entry): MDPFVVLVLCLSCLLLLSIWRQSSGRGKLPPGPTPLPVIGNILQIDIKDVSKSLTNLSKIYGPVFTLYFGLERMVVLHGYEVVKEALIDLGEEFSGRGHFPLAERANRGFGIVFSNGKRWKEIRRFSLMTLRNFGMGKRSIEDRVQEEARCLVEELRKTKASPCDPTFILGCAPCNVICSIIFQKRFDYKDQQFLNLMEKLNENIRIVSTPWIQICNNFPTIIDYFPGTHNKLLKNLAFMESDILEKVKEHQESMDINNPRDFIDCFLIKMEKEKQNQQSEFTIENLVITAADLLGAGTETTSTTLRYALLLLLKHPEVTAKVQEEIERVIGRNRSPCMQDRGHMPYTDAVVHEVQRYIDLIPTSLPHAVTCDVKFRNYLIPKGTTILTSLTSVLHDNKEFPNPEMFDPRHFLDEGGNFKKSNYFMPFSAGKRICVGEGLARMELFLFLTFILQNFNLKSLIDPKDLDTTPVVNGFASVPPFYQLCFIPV
Cytochrome P450 3A5, sequence (P20815 whole entry): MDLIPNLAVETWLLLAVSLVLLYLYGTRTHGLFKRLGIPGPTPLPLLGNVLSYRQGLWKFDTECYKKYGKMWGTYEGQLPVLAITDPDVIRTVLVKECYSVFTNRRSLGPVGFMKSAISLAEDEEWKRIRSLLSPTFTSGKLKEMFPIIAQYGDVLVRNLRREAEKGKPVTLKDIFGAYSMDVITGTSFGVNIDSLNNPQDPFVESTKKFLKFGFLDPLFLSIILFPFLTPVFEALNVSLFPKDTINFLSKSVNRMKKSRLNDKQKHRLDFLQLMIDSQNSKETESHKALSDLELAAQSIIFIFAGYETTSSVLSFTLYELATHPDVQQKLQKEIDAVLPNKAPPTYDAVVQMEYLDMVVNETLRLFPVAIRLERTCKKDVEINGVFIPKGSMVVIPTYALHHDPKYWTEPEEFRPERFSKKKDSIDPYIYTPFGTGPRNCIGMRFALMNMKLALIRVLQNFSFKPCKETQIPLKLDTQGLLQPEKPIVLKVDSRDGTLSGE

On to `COc1ccc2nc(COc3ccc(CC(S)C(=O)O)cc3)n(C)c2c1` (stereo unspecified), for which the Drug metabolism result (on Cytochrome P450 3A5; in [1]; in series [2]) was “metabolite_detected” throughout.
For the compound `COc1ccc2nc(COc3ccc(C[14CH]4SC(=O)NC4=O)cc3)n(C)c2c1.Cl` (racemic), the Drug metabolism entry in [3] is recorded as “metabolite_not_detected”; on Cytochrome P450 3A4, “metabolite_not_detected”; in [4], “metabolite_detected”; in the series with Liver microsome, “metabolite_detected”; on Cytochrome P450 2C19 [5], “metabolite_not_detected”; in series [6], “metabolite_detected”. Also, the Drug metabolism result (in [7]; at Cytochrome P450 2C19 [8]) was “metabolite_not_detected” in each case.
